# Source: ChEMBL document CHEMBL4422632, “Design of Novel Inhibitors of Human Thymidine Phosphorylase: Synthesis, Enzyme Inhibition, in Vitro Toxicity, and Impact on Human Glioblastoma Cancer” (J Med Chem, 2019)
# Calls of active or inactive are those of the source. The calls are words filed in the database; no cut-off is given here.
# What was measured:
# [1] = Cytotoxicity against human HepG2 cells assessed as cell viability at 25 uM after 72 hrs by neutral red uptake-based assay relative to control; conditions: read-out: Activity
# Summary of the method: (§1)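 Cells grown in DMEM with 10% FBS at 37 °C, 5% CO₂; seeded 2 x 10³ cells/well, adhered 24 h, then exposed 72 h. MTT: 1 mg/mL for 3 h, formazan in DMSO, absorbance 595 nm. NRU: neutral red 25 µg/mL in serum-free medium for 3 h, desorbed in ethanol:acetic acid:water. Viability as % of untreated control; mean ± SEM of three to five independent experiments in triplicate.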
# [2] = Cytotoxicity against human HepG2 cells assessed as cell viability at 250 uM after 72 hrs by MTT assay relative to control; assay type: cell-based; conditions: read-out: Activity; summary of the method: as §1
# [3] = Cytotoxicity against human HepG2 cells assessed as cell viability at 500 uM after 72 hrs by MTT assay relative to control; assay type: cell-based; conditions: read-out: Activity; summary of the method: as §1
# [4] = Cytotoxicity against African green monkey Vero cells assessed as cell viability at 250 uM after 72 hrs by MTT assay relative to control; assay type: cell-based; conditions: chlorocebus sabaeus, read-out: Activity; summary of the method: as §1
# [5] = Cytotoxicity against African green monkey Vero cells assessed as cell viability at 500 uM after 72 hrs by MTT assay relative to control; assay type: cell-based; conditions: chlorocebus sabaeus, read-out: Activity; summary of the method: as §1
# [6] = Cytotoxicity against African green monkey Vero cells assessed as cell viability at 250 uM after 72 hrs by neutral red uptake-based assay relative to control; conditions: chlorocebus sabaeus, read-out: Activity; summary of the method: as §1
# [7] = Cytotoxicity against African green monkey Vero cells assessed as cell viability at 1000 uM after 72 hrs by neutral red uptake-based assay relative to control; conditions: chlorocebus sabaeus, read-out: Activity; summary of the method: as §1
# [8] = Cytotoxicity against human HaCaT cells assessed as cell viability at 250 uM after 72 hrs by MTT assay relative to control; assay type: cell-based; conditions: read-out: Activity; summary of the method: as §1
# [9] = Cytotoxicity against human HaCaT cells assessed as cell viability at 500 uM after 72 hrs by MTT assay relative to control; assay type: cell-based; conditions: read-out: Activity; summary of the method: as §1
# [10] = Cytotoxicity against human HaCaT cells assessed as cell viability at 250 uM after 72 hrs by neutral red uptake-based assay relative to control; conditions: read-out: Activity; summary of the method: as §1
# [11] = Cytotoxicity against human HaCaT cells assessed as cell viability at 500 uM after 72 hrs by neutral red uptake-based assay relative to control; conditions: read-out: Activity; summary of the method: as §1
# [12] = Cytotoxicity against mouse RAW264.7 cells assessed as cell viability at 1000 uM after 72 hrs by MTT assay relative to control; assay type: cell-based; conditions: read-out: Activity
# Summary of the method: (§2)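 Cells kept in DMEM with 10% heat-inactivated FBS, 1% penicillin-streptomycin and 0.1% fungizone at 37 °C, 5% CO₂. U-87 MG seeded at 2 x 10^3 cells/well, RAW 264.7 at 5 x 10^2, adhered 24 h, then exposed 72 h. MTT: 1 mg/mL for 3 h, formazan in DMSO, A595. NRU: 25 μg/mL dye, 3 h, ethanol:acetic acid:water desorb. Untreated wells = 100%; three to five independent experiments in triplicate.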
# [13] = Cytotoxicity against mouse RAW264.7 cells assessed as cell viability at 50 uM after 72 hrs by neutral red uptake-based assay relative to control; conditions: read-out: Activity; summary of the method: as §2
# [14] = Cytotoxicity against mouse RAW264.7 cells assessed as cell viability at 100 uM after 72 hrs by neutral red uptake-based assay relative to control; conditions: read-out: Activity; summary of the method: as §2
# [15] = Cytotoxicity against human U87MG cells assessed as cell viability at 50 uM after 72 hrs by MTT assay relative to control; assay type: cell-based, U-87MG ATCC; conditions: read-out: Activity; summary of the method: as §2
# [16] = Cytotoxicity against human U87MG cells assessed as cell viability at 500 uM after 72 hrs by neutral red uptake-based assay relative to control; parameters: species or system U-87MG ATCC; conditions: read-out: Activity; summary of the method: as §2
# [17] = Cytotoxicity against human U87MG cells assessed as cell viability at 1000 uM after 72 hrs by neutral red uptake-based assay relative to control; parameters: species or system U-87MG ATCC; conditions: read-out: Activity; summary of the method: as §2
# HepG2 = test: Genotoxicity in human HepG2 cells assessed as induction of DNA-strand breaks at 1000 uM after 24 hrs by alkaline comet assay; assay type: toxicity, cell-based; conditions: hepg2, 24 h
# Summary of the method: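 HepG2 seeded at 5 x 10^4 cells/well for 24 h, then exposed 24 h at 250, 500 and 1,000 μM. Alkaline comet assay: lysis 24 h, unwinding in 300 mM NaOH/1 mM EDTA (pH > 13) at 4 °C for 20 min, electrophoresis 20 min at 25 V, silver staining. MMS 100 µM as positive control. 100 cells scored 0–4 for a damage index of 0–400. Mean ± SEM of three experiments.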
# Cytochrome P450 1A2 = target: T1, Cytochrome P450 1A2 (Homo sapiens, UniProt P05177); test: Inhibition of CYP1A2 in human liver microsomes by HPLC-MS/MS analysis; assay type: ADME
# T1 sequence (P05177 whole entry): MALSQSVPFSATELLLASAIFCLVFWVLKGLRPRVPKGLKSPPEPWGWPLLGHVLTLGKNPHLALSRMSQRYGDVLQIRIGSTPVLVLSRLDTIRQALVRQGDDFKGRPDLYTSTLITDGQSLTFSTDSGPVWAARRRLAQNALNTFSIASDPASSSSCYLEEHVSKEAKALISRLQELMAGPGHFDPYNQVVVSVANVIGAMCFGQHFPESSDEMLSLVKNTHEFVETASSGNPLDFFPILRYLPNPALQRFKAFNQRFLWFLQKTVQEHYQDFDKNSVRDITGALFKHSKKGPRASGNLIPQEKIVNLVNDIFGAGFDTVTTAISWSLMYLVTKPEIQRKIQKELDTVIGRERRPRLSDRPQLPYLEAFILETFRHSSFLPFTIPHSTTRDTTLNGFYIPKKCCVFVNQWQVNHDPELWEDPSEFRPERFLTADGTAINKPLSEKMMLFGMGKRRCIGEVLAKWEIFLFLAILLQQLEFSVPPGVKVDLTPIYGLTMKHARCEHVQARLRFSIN
# Cytochrome P450 2C9 = Cytochrome P450 2C9 (Homo sapiens, UniProt P11712); test: Inhibition of CYP2C9 in human liver microsomes by HPLC-MS/MS analysis; assay type: ADME
# Chain of Cytochrome P450 2C9 (P11712 whole entry): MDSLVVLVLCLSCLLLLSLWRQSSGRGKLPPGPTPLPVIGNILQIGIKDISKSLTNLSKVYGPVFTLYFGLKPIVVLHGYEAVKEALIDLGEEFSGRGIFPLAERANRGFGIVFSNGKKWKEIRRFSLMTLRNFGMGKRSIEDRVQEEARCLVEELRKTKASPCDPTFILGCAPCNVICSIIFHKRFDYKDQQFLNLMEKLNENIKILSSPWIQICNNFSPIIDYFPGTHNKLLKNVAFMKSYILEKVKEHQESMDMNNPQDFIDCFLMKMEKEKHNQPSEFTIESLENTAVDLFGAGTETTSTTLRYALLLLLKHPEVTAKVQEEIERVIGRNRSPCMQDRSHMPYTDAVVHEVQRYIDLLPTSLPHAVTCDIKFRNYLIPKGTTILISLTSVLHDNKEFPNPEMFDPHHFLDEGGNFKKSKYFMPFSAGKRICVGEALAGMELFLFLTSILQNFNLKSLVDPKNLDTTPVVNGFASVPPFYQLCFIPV
# [18] = Intrinsic clearance in human liver S9 fraction at 2 uM up to 30 mins in presence of NADPH by HPLC-MS/MS analysis; assay type: ADME, subcellular; conditions: read-out: CLH
# [19] = Tmax in CF1 mouse at 50 mg/kg, ip by non-compartmental analysis; assay type: ADME, organism-based; conditions: in vivo
# [20] = Toxicity in nude BALB/c mouse xenografted with human U87MG cells assessed as reduction in body weight at 50 mg/kg, […]; assay type: organism-based; conditions: in vivo, ip, 120 h
# U-87 MG = test: Anti-angiogenic activity in tumor of human U87MG cells xenografted in nude BALB/c mouse assessed as reduction in CD31 staining at 50 mg/kg, ip administered for 14 days by immunohistochemistry; assay type: functional, organism-based; conditions: U-87MG ATCC
# Summary of the method: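 Male nude mice bearing subcutaneous right-flank xenografts of 5 x 10⁵ U-87 MG cells; dosing began at about 50 mm³ tumors, ip daily for 14 days. Tumors formalin-fixed, paraffin sections 3 µm; citrate pH 6 antigen retrieval at 95-98 °C; primary antibody overnight at 4 °C, HRP secondary, DAB. Positive area quantified by optical density at x200, 4 images per tumor; mean ± SEM, one-way ANOVA with Dunnett.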
# [21] = Toxicity in nude BALB/c mouse xenografted with human U87MG cells assessed as reduction in body weight at 50 mg/kg, […] co-treated with temozolamide; assay type: organism-based; conditions: in vivo, ip, 120 h
smiles,measurement,setting,value
O=c1[nH]c(CNC(CO)CO)c(I)c(=O)[nH]1,"viability at 72 h, 25 µM",[1],102%
same,"viability at 72 h, 250 µM",[2],100%
same,"viability at 72 h, 500 µM",[3],94%
same,"viability at 72 h, 250 µM",[4],95%
same,"viability at 72 h, 500 µM",[5],84%
same,"viability at 72 h, 250 µM",[6],103%
same,"viability at 72 h, 1000 µM",[7],72%
same,"viability at 72 h, 250 µM",[8],96%
same,"viability at 72 h, 500 µM",[9],93%
same,"viability at 72 h, 250 µM",[10],100%
same,"viability at 72 h, 500 µM",[11],95%
same,"viability at 72 h, 1000 µM",[12],72%
same,"viability at 72 h, 50 µM",[13],102%
same,"viability at 72 h, 100 µM",[14],97%
same,"viability at 72 h, 50 µM",[15],97%
same,"viability at 72 h, 500 µM",[16],93%
same,"viability at 72 h, 1000 µM",[17],72%
same,Activity,HepG2,Non-Toxic
same,IC50,Cytochrome P450 1A2,> 100 µM
same,IC50,Cytochrome P450 2C9,> 100 µM
same,CLint scaled at 2 µM,[18],13 mL/min/kg
same,Tmax,[19],4.8 min
same,Activity,[20],Non-Toxic
same,Activity,U-87 MG,Active
same,Activity,[21],Non-Toxic
